In ChEMBL document CHEMBL1140779, “Trisubstituted 1,2,4-triazoles as ligands for the ghrelin receptor: on the significance of the orientation and substitution at position 3” (Bioorg Med Chem Lett, 2008):

Tests used:
[1] = target: T1, Growth hormone secretagogue receptor type 1 (Homo sapiens, UniProt Q92847); experiment: Displacement of [125I]His9-ghrelin from human GHSR1a receptor expressed in LLC PK1 cells; format: cell-based
[2] = target: T1, Growth hormone secretagogue receptor type 1; experiment: Antagonist activity at human GHSR1a receptor expressed in CHO cells assessed as intracellular calcium mobilization
[3] = target: T1, Growth hormone secretagogue receptor type 1; experiment: Agonist activity at human GHSR1a receptor expressed in CHO cells assessed as intracellular calcium mobilization at 10 uM relative to ghrelin; format: functional, cell-based
Procedure, shortened: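 Transiently electroporated hGHS-R1a CHO cells loaded with Fluo-4AM; compound at 10 µM, triplicate, at least 2 independent experiments; fluorescence rise (485/525 nm, 60 s read) compared with buffer-only basal; maximal output taken as that of 0.1 µM ghrelin.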

[4] = target: T1, Growth hormone secretagogue receptor type 1; experiment: Antagonist activity at human GHSR1a receptor expressed in CHO cells assessed as reduction of ghrelin-induced intracellular calcium mobilization; format: functional, cell-based
[5] = target: T1, Growth hormone secretagogue receptor type 1; experiment: Agonist activity at human GHSR1a receptor expressed in CHO cells assessed as intracellular calcium mobilization; format: functional, cell-based

T1 sequence (Q92847 whole entry): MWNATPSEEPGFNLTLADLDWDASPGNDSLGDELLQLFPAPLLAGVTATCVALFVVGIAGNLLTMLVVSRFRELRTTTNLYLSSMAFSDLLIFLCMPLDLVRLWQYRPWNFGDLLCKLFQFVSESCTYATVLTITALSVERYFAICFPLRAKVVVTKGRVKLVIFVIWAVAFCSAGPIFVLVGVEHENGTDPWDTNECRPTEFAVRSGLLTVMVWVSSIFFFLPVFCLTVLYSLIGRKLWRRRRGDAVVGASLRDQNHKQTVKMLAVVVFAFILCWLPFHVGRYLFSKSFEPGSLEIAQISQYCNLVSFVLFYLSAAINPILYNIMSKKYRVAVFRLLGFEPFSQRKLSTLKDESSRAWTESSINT

| Structure (SMILES) | IC50 [1] [nM] | Kb [2] [nM] | Activity [3] [%] | IC50 [4] [nM] | EC50 [5] [nM] | Kb [4] [nM] |
| --- | --- | --- | --- | --- | --- | --- |
| COc1ccc(Cn2c(CCc3c[nH]c4ccccc34)nnc2[C@H](Cc2c[nH]c3ccccc23)NC(=O)[C@@H]2CCCN2)cc1 | 650 | 440 | 0 | – | – | – |
| COc1ccc(Cn2c(CCc3c[nH]c4ccccc34)nnc2[C@@H](Cc2c[nH]c3ccccc23)NC(=O)C(C)(C)N)cc1 | – | – | – | 190 | – | – |
| COc1ccc(Cn2c(CCc3c[nH]c4ccccc34)nnc2[C@H](Cc2c[nH]c3ccccc23)NC(=O)C2CCOCC2)cc1 | 1300 | – | 0 | – | 24 | – |
| COc1ccc(Cn2c(CCc3c[nH]c4ccccc34)nnc2[C@H](Cc2c[nH]c3ccccc23)NC(=O)C(C)(C)N)cc1 | 140 | – | 31 | – | – | – |
| COc1ccc(Cn2c(CCc3c[nH]c4ccccc34)nnc2[C@@H](CC(=O)OCc2ccccc2)NC(=O)C(C)(C)N)cc1 | 450 | – | 5 | – | – | – |
| COc1ccc(Cn2c(CCc3c[nH]c4ccccc34)nnc2[C@H](Cc2c[nH]c3ccccc23)NC(=O)C2CCNCC2)cc1 | 7 | – | 100 | – | 32 | – |
| COc1ccc(Cn2c(CCc3c[nH]c4ccccc34)nnc2[C@@H](Cc2ccccc2)NC(=O)C(C)(C)N)cc1 | 200 | – | 6 | – | – | – |
| COc1ccc(Cn2c(Cc3ccccc3)nnc2[C@H](Cc2c[nH]c3ccccc23)NC(=O)C(C)(C)N)cc1 | > 1000 | – | 5 | – | – | – |
| COc1ccc(Cn2c(CCc3c[nH]c4ccccc34)nnc2[C@@H](COCc2ccccc2)NC(=O)C(C)(C)N)cc1 | 800 | – | 0 | – | – | – |
| COc1ccc(Cn2c(CCc3c[nH]c4ccccc34)nnc2[C@@H](Cc2c[nH]c3ccccc23)NC(=O)[C@@H]2CCCN2)cc1 | – | 6 | – | – | – | – |
| COc1ccc(Cn2c(CCc3c[nH]c4ccccc34)nnc2[C@@H](Cc2c[nH]c3ccccc23)NC(=O)c2ccccn2)cc1 | 8 | – | 0 | – | – | – |
| COc1ccc(Cn2c(Cc3ccccc3)nnc2[C@@H](Cc2c[nH]c3ccccc23)NC(=O)C(C)(C)N)cc1 | – | – | 9 | 870 | – | 19 |
| COc1ccc(Cn2c(Cc3ccccc3)nnc2[C@@H](Cc2ccccc2)NC(=O)C(C)(C)N)cc1 | > 1000 | – | 6 | – | – | – |
| COc1ccc(Cn2c(CCc3c[nH]c4ccccc34)nnc2[C@@H](Cc2c[nH]c3ccccc23)NC(=O)C2CCOCC2)cc1 | 45 | – | 2 | – | 24 | – |

Further lines, results first:

| IC50 [1] [nM] | Kb [2] [nM] | Activity [3] [%] | IC50 [4] [nM] | EC50 [5] [nM] | Kb [4] [nM] | Structure (SMILES) |
| --- | --- | --- | --- | --- | --- | --- |
| – | – | 0 | 620 | – | – | COc1ccc(Cn2c(CCc3c[nH]c4ccccc34)nnc2[C@@H](Cc2c[nH]c3ccccc23)NC(=O)C(C)(C)N)c(OC)c1 |
| 450 | – | 4 | – | – | – | COc1ccc(Cn2c(CCc3ccccc3)nnc2[C@H](Cc2c[nH]c3ccccc23)NC(=O)C(C)(C)N)c(OC)c1 |
| – | – | 0 | 600 | – | – | COc1ccc(Cn2c(CCCc3ccccc3)nnc2[C@@H](Cc2c[nH]c3ccccc23)NC(=O)C(C)(C)N)cc1 |
| > 1000 | – | 0 | – | – | – | COc1ccc(Cn2c(CCc3ccccc3)nnc2[C@H](Cc2c[nH]c3ccccc23)NC(=O)C(C)(C)N)cc1 |
| – | – | 0 | – | – | – | COc1ccc(Cn2c(Cc3ccccc3)nnc2[C@@H](Cc2c[nH]c3ccccc23)NC(=O)C(C)(C)N)c(OC)c1 |
| > 1000 | – | 11 | – | – | – | COc1ccc(Cn2c(Cc3ccccc3)nnc2[C@H](Cc2c[nH]c3ccccc23)NC(=O)C(C)(C)N)c(OC)c1 |
| – | – | 0 | 800 | – | – | COc1ccc(Cn2c(CCc3ccccc3)nnc2[C@@H](Cc2c[nH]c3ccccc23)NC(=O)C(C)(C)N)c(OC)c1 |
| – | – | 2 | 275 | – | – | COc1ccc(Cn2c(CCc3ccccc3)nnc2[C@@H](Cc2c[nH]c3ccccc23)NC(=O)C(C)(C)N)cc1 |
| – | – | 4 | 3200 | – | 69 | COc1ccc(Cn2c(CCc3c[nH]c4ccccc34)nnc2[C@H](Cc2c[nH]c3ccccc23)NC(=O)C(C)(C)N)c(OC)c1 |
| > 1000 | – | 17 | – | – | – | COc1ccc(Cn2c(CCCc3ccccc3)nnc2[C@H](Cc2c[nH]c3ccccc23)NC(=O)C(C)(C)N)cc1 |
